How the values were obtained:
[1] = system: Liver microsome; assay: Drug level in human liver microsomes treated with [14C]BIIB021 at 10 uM […] by LC-RAM-MS analysis in presence of anti-CYP1A2 monoclonal antibody; assay type: ADME; settings: 1.5 h
[2] = system: Liver microsome; assay: Drug level in human liver microsomes treated with [14C]BIIB021 at 10 uM […] by LC-RAM-MS analysis in presence of anti-CYP2E1 monoclonal antibody; assay type: ADME; settings: 1.5 h
[3] = system: Liver microsome; assay: Drug level in human liver microsomes treated with [14C]BIIB021 at 10 uM after 90 mins by LC-RAM-MS analysis in presence of anti-CYP2B6 monoclonal antibody; assay type: ADME; settings: 1.5 h
[4] = system: Liver microsome; assay: Drug level in human liver microsomes treated with [14C]BIIB021 at 10 uM after 90 mins by LC-RAM-MS analysis in presence of anti-CYP2D6 monoclonal antibody; assay type: ADME; settings: 1.5 h
[5] = system: Liver microsome; assay: Drug level in human liver microsomes treated with [14C]BIIB021 at 10 uM after 90 mins by LC-RAM-MS analysis in presence of anti-CYP2A6 monoclonal antibody; assay type: ADME; settings: 1.5 h
[6] = Drug level in human liver cytosol treated with [14C]BIIB021 at 10 uM after 30 mins by LC-RAM-MS analysis; assay type: ADME, tissue-based; settings: 0.5 h
Procedure, shortened: (§1)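 Human liver cytosol (1 mg/mL protein) incubated with 10 µM [14C]BIIB021 (0.5 µCi/mL) in 100 mM phosphate buffer, pH 7.4, for 30 min. Reaction quenched with ice-cold acetonitrile, then centrifuged 10 min at 4°C, and supernatant analysed by LC-MS. Where used, inhibitors (isovanillin 100 µM, menadione 100 µM, allopurinol 100 µM, raloxifene 50 µM) were preincubated in cytosol 10 min at 37°C before substrate addition.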

[7] = Drug level in human liver cytosol treated with [14C]BIIB021 at 10 uM after 30 mins by LC-RAM-MS analysis in presence of xanthine oxidase inhibitor allopurinol; assay type: ADME, tissue-based; settings: 0.5 h; procedure, shortened: as §1
[8] = system: Liver microsome; assay: Drug level in human liver microsomes treated with [14C]BIIB021 at 10 uM after 90 mins by LC-RAM-MS analysis in presence of anti-CYP3A4 monoclonal antibody; assay type: ADME; settings: 1.5 h
[9] = system: Liver microsome; assay: Drug level in human liver microsomes treated with [14C]BIIB021 at 10 uM […] by LC-RAM-MS analysis in presence of anti-CYP2C19 monoclonal antibody; assay type: ADME; settings: 1.5 h
[10] = system: Liver microsome; assay: Drug metabolism in human liver microsomes assessed as CF3785 metabolite formation at 10 uM […] by LC-RAM-MS analysis in presence of anti-CYP2E1 monoclonal antibody; assay type: ADME
Procedure, shortened: (§2)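 All components except substrate and NADPH were preincubated 15 min on ice, then 5 min at 37°C. Substrate and NADPH were added and incubated 60 min at 37°C. Incubations without antibody served as positive controls.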

[11] = system: Liver microsome; assay: Drug metabolism in human liver microsomes assessed as CF2246 metabolite formation at 10 uM […] by LC-RAM-MS analysis in presence of anti-CYP2B6 monoclonal antibody; assay type: ADME; procedure, shortened: as §2
[12] = system: Liver microsome; assay: Drug metabolism in human liver microsomes assessed as CF2246 metabolite formation at 10 uM after […] by LC-RAM-MS analysis in presence of anti-CYP2D6 monoclonal antibody; assay type: ADME; procedure, shortened: as §2
[13] = Drug metabolism in human liver cytosol assessed as CF2483 metabolite formation at 10 uM after 30 mins by LC-RAM-MS analysis in presence of aldehyde oxidase inhibitor raloxifene; assay type: ADME; settings: 0.5 h; procedure, shortened: as §1
[14] = Drug metabolism in human liver cytosol assessed as CF2483 metabolite formation at 10 uM after 30 mins by LC-RAM-MS analysis in presence of xanthine oxidase inhibitor allopurinol; assay type: ADME; settings: 0.5 h; procedure, shortened: as §1
[15] = system: Liver microsome; assay: Drug metabolism in human liver microsomes assessed as CF2246 metabolite formation at 10 uM after […] by LC-RAM-MS analysis in presence of anti-CYP2E1 monoclonal antibody; assay type: ADME; procedure, shortened: as §2
[16] = Drug metabolism in human liver cytosol assessed as CF2483 metabolite formation at 10 uM after 30 mins by LC-RAM-MS analysis in presence of aldehyde oxidase inhibitor menadione; assay type: ADME; settings: 0.5 h; procedure, shortened: as §1
[17] = system: Liver microsome; assay: Drug metabolism in human liver microsomes assessed as CF3785 metabolite formation at 10 uM […] by LC-RAM-MS analysis in presence of anti-CYP2D6 monoclonal antibody; assay type: ADME; procedure, shortened: as §2
[18] = system: Liver microsome; assay: Drug metabolism in human liver microsomes assessed as CF3785 metabolite formation at 10 uM […] by LC-RAM-MS analysis in presence of anti-CYP2A6 monoclonal antibody; assay type: ADME; procedure, shortened: as §2
[19] = system: Liver microsome; assay: Drug metabolism in human liver microsomes assessed as CF2246 metabolite formation at 10 uM after […] by LC-RAM-MS analysis in presence of anti-CYP3A4 monoclonal antibody; assay type: ADME; procedure, shortened: as §2
[20] = system: Liver microsome; assay: Drug metabolism in human liver microsomes assessed as CF3785 metabolite formation at 10 uM […] by LC-RAM-MS analysis in presence of anti-CYP2B6 monoclonal antibody; assay type: ADME; procedure, shortened: as §2
[21] = system: Liver microsome; assay: Drug metabolism in human liver microsomes assessed as CF2246 metabolite formation at 10 uM after […] by LC-RAM-MS analysis in presence of anti-CYP2A6 monoclonal antibody; assay type: ADME; procedure, shortened: as §2
[22] = Drug metabolism in human liver cytosol assessed as CF2483 metabolite formation at 10 uM after 30 mins by LC-RAM-MS analysis in presence of aldehyde oxidase inhibitor isovanillin; assay type: ADME; settings: 0.5 h; procedure, shortened: as §1
[23] = Drug metabolism in human liver cytosol assessed as CF2483 metabolite formation at 10 uM after 30 mins by LC-RAM-MS analysis; assay type: ADME, tissue-based; settings: 0.5 h; procedure, shortened: as §1
[24] = system: Liver microsome; assay: Drug metabolism in human liver microsomes assessed as CF2246 metabolite formation at 10 uM […] by LC-RAM-MS analysis in presence of anti-CYP1A2 monoclonal antibody; assay type: ADME; procedure, shortened: as §2
[25] = molecular target: CYP3A4 (Homo sapiens, UniProt P08684); assay: Drug metabolism assessed as unchanged drug level in baculovirus-infected Sf9 cell microsomes expressing human recombinant CYP3A4 at 10 uM after 30 mins by LC-RAM-MS analysis; assay type: ADME; settings: read-out: Drug metabolism
Procedure, shortened: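 Microsomes from baculovirus-infected Sf9 cells expressing recombinant human CYP3A4 with CYP450 reductase (50 pmol/mL) incubated in duplicate with 10 µM [14C]BIIB021 (0.5 µCi/mL) in 100 mM potassium phosphate pH 7.4. Reaction started with 1 mM NADPH (final), run 30 min at 37°C with gentle shaking, stopped with ice-cold acetonitrile containing 0.1% formic acid, centrifuged, and supernatant analysed by LC-MS.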

[26] = system: Liver microsome; assay: Drug metabolism in human liver microsomes assessed as CF2246 metabolite formation at 10 uM […] by LC-RAM-MS analysis in presence of anti-CYP2C19 monoclonal antibody; assay type: ADME; procedure, shortened: as §2
[27] = system: Liver microsome; assay: Drug metabolism in human liver microsomes assessed as CF3785 metabolite formation at 10 uM […] by LC-RAM-MS analysis in presence of anti-CYP1A2 monoclonal antibody; assay type: ADME; procedure, shortened: as §2

Chain of CYP3A4 (P08684 whole entry): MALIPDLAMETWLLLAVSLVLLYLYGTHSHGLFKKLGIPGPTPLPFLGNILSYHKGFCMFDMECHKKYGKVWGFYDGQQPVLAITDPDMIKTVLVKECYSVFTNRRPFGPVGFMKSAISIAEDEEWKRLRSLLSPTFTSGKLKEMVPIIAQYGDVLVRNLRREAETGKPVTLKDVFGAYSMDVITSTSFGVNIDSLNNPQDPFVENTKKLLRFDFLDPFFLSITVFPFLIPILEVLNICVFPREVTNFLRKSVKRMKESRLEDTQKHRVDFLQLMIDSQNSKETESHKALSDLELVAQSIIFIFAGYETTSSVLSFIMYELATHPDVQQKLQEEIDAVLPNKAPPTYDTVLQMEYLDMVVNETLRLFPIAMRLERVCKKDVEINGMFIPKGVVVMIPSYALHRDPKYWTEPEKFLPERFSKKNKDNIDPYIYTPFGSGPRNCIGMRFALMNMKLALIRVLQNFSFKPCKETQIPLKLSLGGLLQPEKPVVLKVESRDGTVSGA

COc1c(CO)cnc(Cn2cnc3c(Cl)nc(N)nc32)c1C
Drug metabolism [1]: metabolite_detected | Drug metabolism [2]: metabolite_detected | Drug metabolism [3]: metabolite_detected | Drug metabolism [4]: metabolite_detected | Drug metabolism [5]: metabolite_detected

COc1c(C)cnc(Cn2c(O)nc3c(Cl)nc(N)nc32)c1C
Drug metabolism [6]: metabolite_detected | Drug metabolism [7]: metabolite_detected

Cc1cnc(Cn2cnc3c(Cl)nc(N)nc32)c(C)c1O
Drug metabolism [1]: metabolite_detected | Drug metabolism [8]: metabolite_detected | Drug metabolism [9]: metabolite_detected | Drug metabolism [2]: metabolite_detected | Drug metabolism [3]: metabolite_detected | Drug metabolism [4]: metabolite_detected | Drug metabolism [5]: metabolite_detected

COc1c(C)cnc(Cn2[14cH]nc3c(Cl)nc(N)nc32)c1C
Drug metabolism [10]: metabolite_detected | Drug metabolism [11]: metabolite_detected | Drug metabolism [12]: metabolite_detected | Drug metabolism [13]: metabolite_not_detected | Drug metabolism [14]: metabolite_detected | Drug metabolism [15]: metabolite_detected | Drug metabolism [16]: metabolite_not_detected | Drug metabolism [17]: metabolite_detected | Drug metabolism [18]: metabolite_detected | Drug metabolism [19]: metabolite_detected | Drug metabolism [20]: metabolite_detected | Drug metabolism [21]: metabolite_detected | Drug metabolism [22]: metabolite_not_detected | Drug metabolism [23]: metabolite_detected | Drug metabolism [24]: metabolite_detected | remaining at 0.5 h, 10 µM [25]: 70% | Drug metabolism [26]: metabolite_detected | Drug metabolism [27]: metabolite_detected

— ChEMBL document CHEMBL3526132, “In vitro metabolism of BIIB021, an inhibitor of heat shock protein 90, in liver microsomes and hepatocytes of rats, dogs, and humans and recombinant human cytochrome P450 isoforms” (Drug Metab Dispos, 2012)
